{"data": "Measurements collected from several papers", "Antigen peptide transporter 1/Antigen peptide transporter 2": "Antigen peptide transporter 1/Antigen peptide transporter 2 (Homo sapiens, UniProt Q03518+Q03519)", "PDE4D": "3',5'-cyclic-AMP phosphodiesterase 4D (PDE4D, Homo sapiens, UniProt Q08499)", "CDK7 with cyclin H": "Cyclin-dependent kinase 7, with cyclin H (CDK7, Homo sapiens, UniProt P50613)", "KCNH2": "Voltage-gated inwardly rectifying potassium channel KCNH2 (KCNH2, Homo sapiens, UniProt Q12809)", "TEAD4": "Transcriptional enhancer factor TEF-3 (TEAD4, Homo sapiens, UniProt Q15561)", "note": "Each line is one published result; the experiments were not run side by side."}
{"Compound": "CC(C)C[C@H](NC(=O)[C@H](CCC(=O)O)NC(=O)[C@@H](NC(=O)[C@H](CO)NC(=O)[C@H](CCCCN)NC(=O)[C@H](CCC(N)=O)NC(=O)[C@H](Cc1ccc(O)cc1)NC(=O)[C@@H](N)CCCNC(=N)N)[C@@H](C)O)C(=O)O", "target": "Antigen peptide transporter 1/Antigen peptide transporter 2", "assay": "ligand displacement", "IC50 [µM]": 100}
{"Compound": "COc1cc(C(=O)NS(=O)(=O)c2ccccc2C)ccc1Cc1cn(C)c2ccc(NC(=O)OC3CCCC3)cc12", "target": "PDE4D", "assay": "enzyme activity, inhibitor, radiometric", "IC50 [µM]": 5.38}
{"Compound": "COc1c(-c2ccc3c(c2)OCO3)oc2c(ccc3occc32)c1=O", "target": "CDK7 with cyclin H", "assay": "enzyme activity, inhibitor, ADP detection", "IC50 [µM]": "> 50"}
{"Compound": "C[C@H]1COCCN1c1nc(NCc2cccnc2C(F)(F)F)c2cccnc2n1", "target": "KCNH2", "assay": "ion current, inhibitor", "IC50 [µM]": "> 33.3"}
{"Compound": "CC(C)C[C@H](NC(=O)[C@H](C)NC(=O)[C@H](C)NC(=O)[C@H](C)NC(=O)[C@H](C)NC(=O)[C@H](C)NC(=O)[C@H](C)NC(=O)[C@H](CCCNC(=N)N)NC(=O)[C@H](C)N)C(=O)O", "target": "Antigen peptide transporter 1/Antigen peptide transporter 2", "assay": "ligand displacement", "IC50 [µM]": 0.9}
{"Compound": "CCc1c(C)nc(-c2ccc(Cl)s2)nc1Nc1ccc(CC(=O)O)cc1", "target": "3',5'-cyclic-AMP phosphodiesterase 4D (PDE4D, Homo sapiens, UniProt Q08499, S190D/S715A/S717A)", "assay": "enzyme activity, inhibitor, fluorescence", "IC50 [µM]": 1.57}
{"Compound": "CC(NC(C)(C)C)C(=O)c1cccc(Cl)c1 (centres unmarked)", "target": "Sodium-dependent dopamine transporter (Slc6a3, Rattus norvegicus, UniProt P23977)", "assay": "transporter uptake, inhibitor, radiometric", "IC50 [µM]": 0.305}
{"Compound": "CN1[C@@H](CC(=O)c2ccccc2)CCC[C@H]1C[C@H](O)c1ccccc1", "target": "KCNH2", "assay": "ligand displacement", "test system": "HEK293", "setting": "1 h, pH 7.4, cell membranes", "IC50 [µM]": 1.5}
{"Compound": "CC[C@H](C)[C@H](NC(=O)[C@H](CCCNC(=N)N)NC(=O)CN)C(=O)N[C@@H](CC(=O)O)C(=O)N[C@@H](CCCCN)C(=O)N1CCC[C@H]1C(=O)N[C@H](C(=O)N[C@@H](CC(C)C)C(=O)N[C@@H](C)C(=O)O)[C@@H](C)CC", "target": "Antigen peptide transporter 1/Antigen peptide transporter 2", "assay": "ligand displacement", "IC50 [µM]": 5.4}
{"Compound": "CCCCCCCCCCCCCC(=O)O[C@@H]1[C@@H](C)[C@@]2(O)[C@@H](C=C(CO)C[C@]3(O)C(=O)C(C)=C[C@@H]23)[C@@H]2C(C)(C)[C@]12OC(C)=O", "target": "Proteinase-activated receptor 2 (F2RL1, Homo sapiens, UniProt P55085)", "assay": "calcium signal, antagonist", "IC50 [µM]": 0.00589}
{"Compound": "CC(C)[C@H](NC(=O)[C@H](C)N)C(=O)N[C@@H](C)C(=O)N[C@@H](C)C(=O)N[C@@H](C)C(=O)N[C@@H](C)C(=O)N[C@@H](C)C(=O)N[C@@H](C)C(=O)N[C@@H](C)C(=O)N[C@@H](CCCCN)C(=O)O", "target": "Antigen peptide transporter 1/Antigen peptide transporter 2", "assay": "ligand displacement", "IC50 [µM]": 9.4}
{"Compound": "CC(C)c1cccc(=O)c(O)c1", "target": "eno (Escherichia coli, UniProt P0A6P9)", "assay": "enzyme activity, inhibitor, absorbance", "IC50 [µM]": "8 to 11"}
{"Compound": "CN1[C@@H](CCc2ccccc2)CCC[C@H]1CCc1ccccc1", "target": "KCNH2", "assay": "ligand displacement", "test system": "HEK293", "setting": "1 h, pH 7.4, cell membranes", "IC50 [µM]": 0.238}
{"Compound": "O=c1c2ccccc2[nH]c(=S)n1-c1ccccc1", "target": "Prothrombin (F2, Homo sapiens, UniProt P00734)", "assay": "enzyme activity, inhibitor", "IC50 [µM]": 92.4}
{"Compound": "O=c1cc(-c2ccccc2)oc2c1ccc1occc12", "target": "CDK7 with cyclin H", "assay": "enzyme activity, inhibitor, ADP detection", "IC50 [µM]": 4.8}
{"Compound": "CC[C@H](C)[C@H](NC(=O)[C@H](CCCNC(=N)N)NC(=O)CN)C(=O)N[C@@H](CC(=O)O)C(=O)N[C@@H](CCCCN)C(=O)N1CCC[C@H]1C(=O)N[C@H](C(=O)N[C@@H](CC(C)C)C(=O)N[C@@H](CCCCN)C(=O)O)[C@@H](C)CC", "target": "Antigen peptide transporter 1/Antigen peptide transporter 2", "assay": "ligand displacement", "IC50 [µM]": 2.7}
{"Compound": "CSCC[C@H](NC(=O)[C@H](CCCNC(=N)N)NC(=O)[C@H](CCSC)NC(=O)[C@@H]1CCCN1C(=O)[C@H](CC(C)C)NC(=O)[C@H](CO)NC(=O)[C@H](C)NC(=O)[C@@H]1CCCN1C(=O)[C@@H](NC(=O)[C@H](CC(N)=O)NC(=O)[C@H](CO)NC(=O)[C@H](CO)NC(=O)[C@H](CCCCN)NC(=O)[C@@H]1CCCN1C(=O)[C@H](CC(N)=O)NC(=O)[C@H](CCSC)NC(=O)[C@@H](NC(=O)[C@H](CO)NC(=O)[C@H](CC(N)=O)NC(=O)[C@H](Cc1ccccc1)NC(=O)[C@H](CC(C)C)NC(=O)[C@H](CC(C)C)NC(=O)[C@H](CCC(=O)O)NC(=O)[C@H](CC(C)C)NC(=O)[C@H](CC(=O)O)NC(=O)[C@@H](NC(=O)[C@H](CCC(N)=O)NC(=O)[C@H](CO)NC(C)=O)[C@@H](C)O)C(C)C)C(C)C)C(=O)N[C@@H](CCCNC(=N)N)C(=O)N[C@@H](CC(N)=O)C(=O)N[C@@H](CC(C)C)C(=O)N1CCC[C@H]1C(=O)N[C@@H](CC(=O)O)C(=O)N[C@@H](CO)C(=O)N[C@@H](Cc1ccccc1)C(=O)N[C@@H](Cc1ccccc1)C(=O)N[C@@H](CCCCN)C(=O)N1CCC[C@H]1C(=O)N1CCC[C@H]1C(N)=O", "target": "TEAD4", "assay": "protein-protein interaction, inhibitor, TR-FRET", "IC50 [µM]": 0.065}
{"Compound": "CC(C)C[C@H](NC(=O)[C@H](CCC(=O)O)NC(=O)[C@@H](NC(=O)[C@H](CO)NC(=O)[C@H](CCCCN)NC(=O)[C@H](CCC(N)=O)NC(=O)[C@H](Cc1ccc(O)cc1)NC(=O)[C@H](C)NC(=O)[C@@H](N)CCCNC(=N)N)[C@@H](C)O)C(=O)O", "target": "Antigen peptide transporter 1/Antigen peptide transporter 2", "assay": "ligand displacement", "IC50 [µM]": 0.4}
{"Compound": "CC[C@H](C)[C@H](NC(=O)[C@@H](NC(=O)[C@H](CC(N)=O)NC(=O)[C@H](CCCCN)NC(=O)[C@@H]1CCCN1C(=O)[C@H](CC(N)=O)NC(=O)[C@H](CCSC)NC(=O)[C@@H](NC(=O)[C@H](C)NC(=O)[C@H](CC(N)=O)NC(=O)[C@H](Cc1ccccc1)NC(=O)[C@H](CC(C)C)NC(=O)[C@H](C)NC(=O)[C@H](CCC(=O)O)NC(=O)[C@H](CC(C)C)NC(=O)[C@H](CC(=O)O)NC(=O)[C@@H](NC(=O)[C@H](CCC(=O)O)NC(=O)[C@H](CO)NC(C)=O)[C@@H](C)O)C(C)C)[C@@H](C)O)C(=O)N[C@H](C(=O)N1CCC[C@H]1C(=O)N1CCC[C@H]1C(=O)N[C@@H](CO)C(=O)N[C@H](C(=O)N1CCC[C@H]1C(=O)N[C@@H](CCSC)C(=O)N[C@@H](CCCNC(=N)N)C(=O)N[C@@H](CC(C)C)C(=O)N[C@@H](CCCNC(=N)N)C(=O)N[C@@H](CCCCN)C(=O)N[C@@H](CC(C)C)C(=O)N1CCC[C@H]1C(=O)N[C@@H](CC(=O)O)C(=O)N[C@@H](CO)C(=O)N[C@@H](Cc1ccccc1)C(=O)N[C@@H](Cc1ccccc1)C(=O)N[C@H](C(=O)N1CCC[C@H]1C(=O)N1CCC[C@H]1C(N)=O)[C@@H](C)O)C(C)C)C(C)C", "target": "TEAD4", "assay": "protein-protein interaction, inhibitor, TR-FRET", "IC50 [µM]": 0.064}
{"Compound": "CCCCOc1ccc(C(=O)CCN2CCCCC2)cc1", "target": "PDE4D", "assay": "enzyme activity, inhibitor, radiometric", "IC50 [µM]": 11.3}
